Measured values taken from ChEMBL document CHEMBL4689842, “EUbOPEN Chemogenomics Library wave 1” (2021).

System: Fibroblast
Assay: Multiplex assay against human fibroblast
Assay type: toxicity, cell-based
Method in brief: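 Cells stained live at seeding with Hoechst33342, BioTracker Green Microtubule Cytoskeleton Dye, MitoTracker Red and Annexin V Alexa Fluor 680 were imaged on a CQ1 microscope at 37°C and 5% CO2 after compound addition. Their classification by CellPathfinder machine-learning gating ran from Hoechst high-intensity objects versus normal cells, to healthy, pyknosed or fragmented nuclei among normal cells, to mitotic or apoptotic among pyknosed cells. Tubulin, mitochondrial-mass and membrane-permeability phenotypes are per cents of healthy-nucleus cells.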

[1] = 12 h, 1 µM, compound concentration 1 uM, replicate 1
[2] = 12 h, 1 µM, compound concentration 1 uM, replicate 2
[3] = 12 h, 10 µM, compound concentration 10 uM, replicate 1
[4] = 12 h, 10 µM, compound concentration 10 uM, replicate 2
[5] = 24 h, 1 µM, compound concentration 1 uM, replicate 1
[6] = 24 h, 1 µM, compound concentration 1 uM, replicate 2
[7] = 24 h, 10 µM, compound concentration 10 uM, replicate 1
[8] = 24 h, 10 µM, compound concentration 10 uM, replicate 2
[9] = 48 h, 1 µM, compound concentration 1 uM, replicate 1
[10] = 48 h, 1 µM, compound concentration 1 uM, replicate 2
[11] = 48 h, 10 µM, compound concentration 10 uM, replicate 1
[12] = 48 h, 10 µM, compound concentration 10 uM, replicate 2

Cn1cc(-c2[nH]c3cc(NC(=O)[C@H](N)C4CCCCC4)cc4c3c2C=NNC4=O)cn1
Population Apoptotic (%) [1]: 76%
Population Fragmented Nuclei (%) [1]: 27%
Population Healthy Nuclei (%) [1]: 42%
Population Hoechst High Intensity Objects (%) [1]: 8%
Population Membrane Permeable-Phenotype (%) [1]: 18%
Population Mitochondria Different-Phenotype (%) [1]: 13%
Population Mitotic Cells (%) [1]: 23%
Population Normal (%) [1]: 91%
Population Pyknosed Nuclei (%) [1]: 30%
Population Tubulin-Different-Phenotype (%) [1]: 28%
Total Cell Count [1]: 138
Population Apoptotic (%) [2]: 33%
Population Fragmented Nuclei (%) [2]: 13%
Population Healthy Nuclei (%) [2]: 72%
Population Hoechst High Intensity Objects (%) [2]: 3%
Population Membrane Permeable-Phenotype (%) [2]: 4%
Population Mitochondria Different-Phenotype (%) [2]: 7%
Population Mitotic Cells (%) [2]: 66%
Population Normal (%) [2]: 96%
Population Pyknosed Nuclei (%) [2]: 13%
Population Tubulin-Different-Phenotype (%) [2]: 12%
Total Cell Count [2]: 51
Population Apoptotic (%) [3]: 69%
Population Fragmented Nuclei (%) [3]: 48%
Population Healthy Nuclei (%) [3]: 38%
Population Hoechst High Intensity Objects (%) [3]: 20%
Population Membrane Permeable-Phenotype (%) [3]: 20%
Population Mitochondria Different-Phenotype (%) [3]: 4%
Population Mitotic Cells (%) [3]: 30%
Population Normal (%) [3]: 79%
Population Pyknosed Nuclei (%) [3]: 13%
Population Tubulin-Different-Phenotype (%) [3]: 43%
Total Cell Count [3]: 244
Population Fragmented Nuclei (%) [4]: 37%
Population Healthy Nuclei (%) [4]: 42%
Population Hoechst High Intensity Objects (%) [4]: 9%
Population Membrane Permeable-Phenotype (%) [4]: 21%
Population Mitochondria Different-Phenotype (%) [4]: 53%
Population Normal (%) [4]: 90%
Population Pyknosed Nuclei (%) [4]: 19%
Population Tubulin-Different-Phenotype (%) [4]: 57%
Total Cell Count [4]: 91
Population Apoptotic (%) [5]: 58%
Population Fragmented Nuclei (%) [5]: 27%
Population Healthy Nuclei (%) [5]: 44%
Population Hoechst High Intensity Objects (%) [5]: 12%
Population Membrane Permeable-Phenotype (%) [5]: 20%
Population Mitochondria Different-Phenotype (%) [5]: 3%
Population Mitotic Cells (%) [5]: 41%
Population Normal (%) [5]: 87%
Population Pyknosed Nuclei (%) [5]: 28%
Population Tubulin-Different-Phenotype (%) [5]: 26%
Total Cell Count [5]: 137
Population Apoptotic (%) [6]: 43%
Population Fragmented Nuclei (%) [6]: 13%
Population Healthy Nuclei (%) [6]: 70%
Population Hoechst High Intensity Objects (%) [6]: 3%
Population Membrane Permeable-Phenotype (%) [6]: 9%
Population Mitochondria Different-Phenotype (%) [6]: 6%
Population Mitotic Cells (%) [6]: 56%
Population Normal (%) [6]: 96%
Population Pyknosed Nuclei (%) [6]: 15%
Population Tubulin-Different-Phenotype (%) [6]: 15%
Total Cell Count [6]: 52
Population Apoptotic (%) [7]: 62%
Population Fragmented Nuclei (%) [7]: 54%
Population Healthy Nuclei (%) [7]: 37%
Population Hoechst High Intensity Objects (%) [7]: 23%
Population Membrane Permeable-Phenotype (%) [7]: 20%
Population Mitochondria Different-Phenotype (%) [7]: 1%
Population Mitotic Cells (%) [7]: 37%
Population Normal (%) [7]: 76%
Population Pyknosed Nuclei (%) [7]: 8%
Population Tubulin-Different-Phenotype (%) [7]: 52%
Total Cell Count [7]: 256
Population Apoptotic (%) [8]: 86%
Population Fragmented Nuclei (%) [8]: 34%
Population Healthy Nuclei (%) [8]: 29%
Population Hoechst High Intensity Objects (%) [8]: 16%
Population Membrane Permeable-Phenotype (%) [8]: 44%
Population Mitochondria Different-Phenotype (%) [8]: 61%
Population Mitotic Cells (%) [8]: 13%
Population Normal (%) [8]: 83%
Population Pyknosed Nuclei (%) [8]: 36%
Population Tubulin-Different-Phenotype (%) [8]: 55%
Total Cell Count [8]: 106
Population Apoptotic (%) [9]: 43%
Population Fragmented Nuclei (%) [9]: 30%
Population Healthy Nuclei (%) [9]: 49%
Population Hoechst High Intensity Objects (%) [9]: 14%
Population Membrane Permeable-Phenotype (%) [9]: 26%
Population Mitochondria Different-Phenotype (%) [9]: 3%
Population Mitotic Cells (%) [9]: 56%
Population Normal (%) [9]: 85%
Population Pyknosed Nuclei (%) [9]: 20%
Population Tubulin-Different-Phenotype (%) [9]: 26%
Total Cell Count [9]: 134
Population Apoptotic (%) [10]: 0%
Population Fragmented Nuclei (%) [10]: 47%
Population Healthy Nuclei (%) [10]: 50%
Population Hoechst High Intensity Objects (%) [10]: 15%
Population Membrane Permeable-Phenotype (%) [10]: 20%
Population Mitochondria Different-Phenotype (%) [10]: 2%
Population Mitotic Cells (%) [10]: 100%
Population Normal (%) [10]: 84%
Population Pyknosed Nuclei (%) [10]: 2%
Population Tubulin-Different-Phenotype (%) [10]: 38%
Total Cell Count [10]: 103
Population Apoptotic (%) [11]: 77%
Population Fragmented Nuclei (%) [11]: 52%
Population Healthy Nuclei (%) [11]: 41%
Population Hoechst High Intensity Objects (%) [11]: 39%
Population Membrane Permeable-Phenotype (%) [11]: 14%
Population Mitochondria Different-Phenotype (%) [11]: 3%
Population Mitotic Cells (%) [11]: 22%
Population Normal (%) [11]: 60%
Population Pyknosed Nuclei (%) [11]: 5%
Population Tubulin-Different-Phenotype (%) [11]: 36%
Total Cell Count [11]: 251
Population Apoptotic (%) [12]: 50%
Population Fragmented Nuclei (%) [12]: 62%
Population Healthy Nuclei (%) [12]: 35%
Population Hoechst High Intensity Objects (%) [12]: 32%
Population Membrane Permeable-Phenotype (%) [12]: 11%
Population Mitochondria Different-Phenotype (%) [12]: 2%
Population Mitotic Cells (%) [12]: 50%
Population Normal (%) [12]: 67%
Population Pyknosed Nuclei (%) [12]: 1%
Population Tubulin-Different-Phenotype (%) [12]: 53%
Total Cell Count [12]: 186
